pIC50: −log10 of the molar value. Blank lines part the entries; values can stand above or below the molecule they belong to. Calls of active or inactive are those of the source. The rule behind the calls is not given here.
Key:
[1] = Plasma clearance in Sprague-Dawley rat at 2 mg/kg, iv; assay type: ADME, organism-based; set-up: dose 2 mg/kg, route intravenous
[2] = Inhibition of cytosolic phospholipase A2alpha by GLU micelle assay
Outline: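 Micellar assay with 7-hydroxycoumarinyl-γ-linolenate (GLU) substrate, presenting inhibitor and substrate to the enzyme in high-lipid micelles. Each run gives the mean of duplicate assays, and values come from at least two runs.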

Blood [3] = experiment: Inhibition of TXB2 production in Sprague-Dawley rat whole blood; assay type: functional, tissue-based
Outline: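 Rat whole blood stimulated with calcium ionophore A23187 at 5 µM, with thromboxane B2 measured. Each run gives the mean of triplicate assays, and values come from at least two runs.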

[4] = Inhibition of cytosolic phospholipase A2alpha at 0.020 uM
Outline: (§1)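 Isolated enzyme activity on PAPC (1-palmitoyl-2-arachidonoyl-sn-glycero-3-phosphocholine) liposome substrate.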

[5] = Plasma concentration in adjuvant-induced arthritis Lewis rat model at 25 mg/kg, po after 4 hrs; assay type: ADME, organism-based; set-up: dose 25 mg/kg, route oral
Rattus norvegicus [6] = experiment: Inhibition of PGE2 production in carrageenan-stimulated rat air pouch model at 5 mg/kg, po after 6 hrs; assay type: functional
Outline: (§2)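 Carrageenan was injected into a preformed air pouch 2 h after oral drug. Pouch contents were removed 6 h later and PGE2 was quantified.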

Rattus norvegicus [7] = experiment: Reduction in cartilage damage in Freund's adjuvant-induced arthritis Lewis rat model at 5 mg/kg, po for 11 days; assay type: functional, organism-based; set-up: dose 5 mg/kg
Outline: (§3)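 Arthritis was induced in Lewis rats by intradermal complete Freund's adjuvant at the base of the tail. Oral treatment began on day 8, when mean clinical joint scores were 12, and continued for 11 days. Tarsal joints were taken at necropsy and lesions were scored histologically in blinded fashion.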

[8] = Plasma concentration in adjuvant-induced arthritis Lewis rat model at 50 mg/kg, po after 16 hrs; assay type: ADME, organism-based; set-up: dose 50 mg/kg, route oral
Rattus norvegicus [9] = experiment: Inhibition of carrageenan-induced paw edema in Sprague-Dawley rat administered 2 hrs before carrageenan challenge at 25 mg/kg, po; assay type: functional
Ovis aries [10] = experiment: Inhibition of acute hyperresponsiveness in Ascaris Suum antigen-induced reversible airway bronchoconstriction sheep model assessed as reduction in lung resistance at 10 mg/kg, po bid administered and measured after 16 hrs
[11] = molecular target: T1, Cytosolic phospholipase A2 gamma (Homo sapiens) (UniProt Q9UP65); experiment: Inhibition of cytosolic phospholipase A2gamma at 0.5 uM; outline: as §1
T1 sequence (whole entry): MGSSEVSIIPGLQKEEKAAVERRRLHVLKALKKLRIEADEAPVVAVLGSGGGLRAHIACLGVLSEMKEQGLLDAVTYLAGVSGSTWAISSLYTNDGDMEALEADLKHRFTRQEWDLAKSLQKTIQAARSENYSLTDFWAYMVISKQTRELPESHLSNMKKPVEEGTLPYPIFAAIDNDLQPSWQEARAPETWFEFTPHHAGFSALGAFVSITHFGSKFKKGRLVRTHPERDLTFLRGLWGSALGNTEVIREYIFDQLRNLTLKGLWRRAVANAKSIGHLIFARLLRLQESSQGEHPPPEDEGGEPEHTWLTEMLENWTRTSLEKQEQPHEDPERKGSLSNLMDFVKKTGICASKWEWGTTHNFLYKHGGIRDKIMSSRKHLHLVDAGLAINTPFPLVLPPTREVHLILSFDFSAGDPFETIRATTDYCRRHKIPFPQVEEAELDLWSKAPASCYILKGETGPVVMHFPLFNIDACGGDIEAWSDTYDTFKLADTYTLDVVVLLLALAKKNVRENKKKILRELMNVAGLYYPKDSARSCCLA

MC9 [12] = experiment: Inhibition of LTB4 production in mouse MC9 cells; assay type: functional, cell-based
[13] = Oral bioavailability in rat; assay type: ADME, organism-based; details: in vivo
[14] = Inhibition of secreted phospholipase A2 at 0.5 uM
Outline: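 Type II secreted PLA2 activity measured with PAPE (1-palmitoyl-2-arachidonoyl-sn-glycero-3-phosphoethanolamine) liposomes as substrate.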

Rattus norvegicus [15] = experiment: Inhibition of carrageenan-induced paw edema in po dosed Sprague-Dawley rat administered 2 hrs before carrageenan challenge; assay type: functional
Ovis aries [16] = experiment: Effect on late asthmatic response in Ascaris Suum antigen-induced reversible airway bronchoconstriction sheep model assessed as reduction in lung resistance at 10 mg/kg, po bid administered 2 hrs before antigen challenge measured 5 to 8 hrs after challenge; assay type: functional; set-up: scale not given: the % may be the effect or the level left
[17] = Ratio of AUC in Sprague-Dawley rat at 25 mg/kg, po to IC50 for TXB2 production in Sprague-Dawley rat whole blood; assay type: functional
Rattus norvegicus [18] = experiment: Reduction in synovitis damage in Freund's adjuvant-induced arthritis Lewis rat model at 25 mg/kg, po for 11 days; assay type: functional, organism-based; set-up: dose 25 mg/kg; outline: as §3
[19] = Plasma concentration in adjuvant-induced arthritis Lewis rat model at 5 mg/kg, po after 16 hrs; assay type: ADME, organism-based; set-up: dose 5 mg/kg, route oral
[20] = Inhibition of cytosolic phospholipase A2alpha
[21] = Plasma concentration in collagen-induced arthritis mouse model at 100 mg/kg, po twice daily after 3 hrs; assay type: ADME, organism-based; set-up: dose 100 mg/kg, route oral
Rattus norvegicus [22] = experiment: Reduction in synovitis damage in Freund's adjuvant-induced arthritis Lewis rat model at 5 mg/kg, po for 11 days; assay type: functional, organism-based; set-up: dose 5 mg/kg; outline: as §3
Mus musculus = experiment: Plasma concentration in collagen-induced arthritis mouse model at 100 mg/kg, po twice daily after 12 to 14 hrs; assay type: ADME, organism-based; set-up: dose 100 mg/kg, route oral; details: in vivo
[23] = test system: Prostaglandin G/H synthase 2, cyclooxygenase-2; experiment: Inhibition of COX2 in microsomes at 100 uM
[24] = Plasma concentration in adjuvant-induced arthritis Lewis rat model at 50 mg/kg, po after 4 hrs; assay type: ADME, organism-based; set-up: dose 50 mg/kg, route oral
MC9 [25] = experiment: Inhibition of PGF2apha production in arachidonic acid-stimulated mouse MC9 cells; assay type: functional, cell-based
[26] = Plasma concentration in adjuvant-induced arthritis Lewis rat model at 25 mg/kg, po after 16 hrs; assay type: ADME, organism-based; set-up: dose 25 mg/kg, route oral
Blood [27] = experiment: Inhibition of LTB4 production in human whole blood at 0.039 uM; assay type: functional
Outline: (§4)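 Human whole blood stimulated with calcium ionophore A23187 at 30 µM. Several arachidonic acid metabolites (LTB4, PGE2, PGF2α, TXB2) and PAF production were quantified.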

MC9 [28] = experiment: Inhibition of PGF2alpha production in mouse MC9 cells; assay type: functional, cell-based
Blood [29] = experiment: Inhibition of PGE2 production in human whole blood at 0.039 uM; assay type: functional; outline: as §4
[30] = Plasma concentration in adjuvant-induced arthritis Lewis rat model at 5 mg/kg, po after 4 hrs; assay type: ADME, organism-based; set-up: dose 5 mg/kg, route oral
[31] = molecular target: T2, Cytosolic phospholipase A2 beta (Homo sapiens) (UniProt P0C869); experiment: Inhibition of cytosolic phospholipase A2beta at 0.5 uM; outline: as §1
T2 sequence (whole entry): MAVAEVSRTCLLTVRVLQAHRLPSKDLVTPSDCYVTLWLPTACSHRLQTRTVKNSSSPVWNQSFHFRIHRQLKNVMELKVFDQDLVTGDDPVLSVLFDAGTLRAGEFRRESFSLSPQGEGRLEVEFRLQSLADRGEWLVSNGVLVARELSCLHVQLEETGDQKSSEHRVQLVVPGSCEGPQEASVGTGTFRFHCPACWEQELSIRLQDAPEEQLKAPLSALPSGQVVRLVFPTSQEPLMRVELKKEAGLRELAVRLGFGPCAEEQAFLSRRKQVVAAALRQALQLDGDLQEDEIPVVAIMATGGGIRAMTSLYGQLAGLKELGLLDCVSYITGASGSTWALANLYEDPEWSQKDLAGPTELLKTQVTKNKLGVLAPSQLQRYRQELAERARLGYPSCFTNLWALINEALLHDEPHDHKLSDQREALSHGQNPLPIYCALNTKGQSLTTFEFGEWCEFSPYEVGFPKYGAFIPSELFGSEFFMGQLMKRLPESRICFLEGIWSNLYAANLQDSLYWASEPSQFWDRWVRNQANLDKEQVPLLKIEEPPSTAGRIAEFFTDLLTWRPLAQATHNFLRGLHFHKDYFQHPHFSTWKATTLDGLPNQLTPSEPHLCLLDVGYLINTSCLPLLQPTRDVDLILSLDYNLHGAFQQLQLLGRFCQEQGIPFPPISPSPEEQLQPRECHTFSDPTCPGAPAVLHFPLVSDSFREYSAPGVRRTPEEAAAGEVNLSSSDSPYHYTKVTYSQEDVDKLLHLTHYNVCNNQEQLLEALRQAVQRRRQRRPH

Blood [32] = experiment: Inhibition of PGF2alpha production in human whole blood at 0.039 uM; assay type: functional; outline: as §4
Rattus norvegicus [33] = experiment: Inhibition of PGE2 production in carrageenan-stimulated orally dosed rat air pouch model after 6 hrs; assay type: functional; details: po; outline: as §2
Rattus norvegicus [34] = experiment: Reduction in cartilage damage in Freund's adjuvant-induced arthritis Lewis rat model at 50 mg/kg, po for 11 days; assay type: functional, organism-based; set-up: dose 50 mg/kg; outline: as §3
Rattus norvegicus [35] = experiment: Reduction in cartilage damage in Freund's adjuvant-induced arthritis Lewis rat model at 25 mg/kg, po for 11 days; assay type: functional, organism-based; set-up: dose 25 mg/kg; outline: as §3
Blood [36] = experiment: Inhibition of TXB2 production in human whole blood at 0.039 uM; assay type: functional; outline: as §4
Rattus norvegicus [37] = experiment: Reduction in synovitis damage in Freund's adjuvant-induced arthritis Lewis rat model at 50 mg/kg, po for 11 days; assay type: functional, organism-based; set-up: dose 50 mg/kg; outline: as §3
[38] = test system: Prostaglandin G/H synthase 1, cyclooxygenase-1; experiment: Inhibition of COX1 in microsomes at 100 uM
Blood [39] = experiment: Inhibition of PAF production in human whole blood at 0.039 uM; assay type: functional; outline: as §4

clearance [1]: 19 mL/min/kg
pIC50 [2]: 7.70
pIC50 (Blood [3]): 6.82
SMILES: O=C(O)c1ccc(S(=O)(=O)CCc2c(CCNS(=O)(=O)Cc3ccc(Cl)c(Cl)c3)n(C(c3ccccc3)c3ccccc3)c3ccc(Cl)cc23)cc1

clearance [1]: 25 mL/min/kg
pIC50 [2]: 8.40
pIC50 (Blood [3]): 7.15
SMILES: Cc1cccc(C)c1CS(=O)(=O)NCCc1c(CCS(=O)(=O)c2ccc(C(=O)O)cc2)c2cc(Cl)ccc2n1C(c1ccccc1)c1ccccc1

clearance [1]: 10 mL/min/kg
pIC50 [2]: 7.40
pIC50 (Blood [3]): 7.40
SMILES: O=C(O)CCc1ccc(S(=O)(=O)CCc2c(CCNS(=O)(=O)Cc3ccc(Cl)c(Cl)c3)n(C(c3ccccc3)c3ccccc3)c3ccc(Cl)cc23)cc1

clearance [1]: 63 mL/min/kg
pIC50 [2]: 8.00
pIC50 (Blood [3]): 7.70
SMILES: O=C(O)CCc1ccc(S(=O)(=O)CCc2c(CCNS(=O)(=O)Cc3ccccc3Cl)n(C(c3ccccc3)c3ccccc3)c3ccc(Cl)cc23)cc1

clearance [1]: 3 mL/min/kg
inhibition [4]: > 90%
concentration at 4 h [5]: 698 ng/mL
concentration at 16 h [8]: 110 ng/mL
Activity [11]: inactive
pIC50 [2]: 8.00
pIC50 (MC9 [12]): 7.92
bioavailability [13]: 4%
Activity [14]: inactive
concentration at 16 h [19]: 26 ng/mL
pIC50 [20]: > 8.00
concentration at 3 h [21]: 923 ng/mL
Cp (Mus musculus): 118 ng/mL
Activity [23]: inactive
concentration at 4 h [24]: 1140 ng/mL
pIC50 (MC9 [25]): < 6.00
concentration at 16 h [26]: 73 ng/mL
pIC50 (MC9 [28]): 8.22
concentration at 4 h [30]: 69 ng/mL
Activity [31]: inactive
Activity [38]: inactive
SMILES: Cc1cccc(C)c1CS(=O)(=O)NCCc1c(CCCc2ccc(C(=O)O)cc2)c2cc(Cl)ccc2n1C(c1ccccc1)c1ccccc1
inhibition in vivo at 5 mg/kg (Rattus norvegicus [6]): > 50%
Activity (Rattus norvegicus [7]): Active
inhibition in vivo at 25 mg/kg (Rattus norvegicus [9]): 34%
Activity (Ovis aries [10]): Active
ED50 (Rattus norvegicus [15]): 8 mg/kg
Activity (Ovis aries [16]): 85%
Ratio [17]: 160 h
Activity (Rattus norvegicus [18]): Active
Activity (Rattus norvegicus [22]): Active
inhibition at 0.039 µM (Blood [27]): 78%
inhibition at 0.039 µM (Blood [29]): 79%
inhibition at 0.039 µM (Blood [32]): 72%
ED50 (Rattus norvegicus [33]): 3.5 mg/kg
Activity (Rattus norvegicus [34]): Active
Activity (Rattus norvegicus [35]): Active
inhibition at 0.039 µM (Blood [36]): 72%
Activity (Rattus norvegicus [37]): Active
inhibition at 0.039 µM (Blood [39]): 57%

clearance [1]: 54 mL/min/kg
pIC50 [2]: 7.70
pIC50 (Blood [3]): 7.10
SMILES: O=C(O)c1ccc(S(=O)(=O)CCc2c(CCNS(=O)(=O)Cc3ccccc3)n(C(c3ccccc3)c3ccccc3)c3ccc(Cl)cc23)cc1

clearance [1]: 32 mL/min/kg
pIC50 [2]: 6.74
pIC50 (Blood [3]): 7.10
SMILES: O=C(O)c1ccc(OCCc2c(CCNS(=O)(=O)Cc3c(F)cccc3F)n(C(c3ccccc3)c3ccccc3)c3ccc(Cl)cc23)cc1

clearance [1]: 7 mL/min/kg
pIC50 [2]: 7.70
pIC50 (Blood [3]): 7.52
SMILES: O=C(O)c1ccc(CCCc2c(CCNS(=O)(=O)Cc3ccccc3Cl)n(C(c3ccccc3)c3ccccc3)c3ccc(Cl)cc23)cc1
